According to ChEMBL document CHEMBL4376826 (J Med Chem, 2020):
≈ marks a conversion by molar mass, not a printed value.

How the values were obtained:
[1] = Drug level in beta-naphthoflavone/phenobarbital-induced rat liver S9 fraction treated with 100 ug/ml Ezutromid-1 assessed as compound formation in presence of NADPH measured after 4 hrs by UV-Vis spectroscopy; type: ADME, subcellular; settings: s9, 4 h
[2] = Retention time in beta-naphthoflavone/phenobarbital-induced rat liver S9 fraction at 100 ug/ml in presence of NADPH by LC-MS/MS analysis; type: ADME, subcellular
[3] = Retention time in human plasma by LC-MS/MS analysis; type: ADME, cell-free
[4] = Lipophilicity, logD of the compound at pH 7.4; type: physicochemical; settings: buffer
[5] = Kinetic aqueous solubility of the compound; type: physicochemical; settings: buffer; read-out: Kinetic_solubility
[6] = Permeability at pH 7.4 by PAMPA; type: ADME; settings: read-out: permeability
[7] = Protein binding in mouse plasma assessed as bound fraction; type: ADME, cell-free; settings: read-out: PPB (converted)
Summary of the method: (§1)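 Binding measured in 100% plasma; reported as fraction bound.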

[8] = Protein binding in human plasma assessed as bound fraction; type: ADME, cell-free; settings: read-out: PPB (converted); summary of the method: as §1
[9] = Half life in mouse liver S9 fraction; type: ADME, subcellular
Summary of the method: (§2)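 Metabolic stability of the dihydrodiols measured in vitro with mouse and human liver S9 fractions and with mouse and human hepatocytes; half-life from substrate depletion.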

[10] = Half life in mouse hepatocytes; type: ADME, cell-based, Hepatocyte; summary of the method: as §2
[11] = biological target: UDP-glucuronosyltransferase 1A4 (Homo sapiens, UniProt P22310); assay: Drug metabolism assessed as human UGT1A4-mediated metabolism by measuring intrinsic clearance; type: ADME; settings: recombinant enzyme
[12] = Half life in human liver S9 fraction; type: ADME, subcellular; summary of the method: as §2
[13] = Half life in human hepatocytes; type: ADME, cell-based, Hepatocyte; summary of the method: as §2
[14] = Intrinsic clearance in mouse liver S9 fraction; type: ADME, subcellular; settings: read-out: CLH
[15] = Intrinsic clearance in mouse hepatocytes; type: ADME, cell-based, Hepatocyte
[16] = Intrinsic clearance in human liver S9 fraction; type: ADME, subcellular; settings: read-out: CLH
[17] = Intrinsic clearance in human hepatocytes; type: ADME, cell-based, Hepatocyte
[18] = system: UDP-glucuronosyltransferases (UGTs); assay: Drug metabolism assessed as human UGT-mediated metabolism by measuring intrinsic clearance; type: ADME, protein assay
UGT1A9 = UGT1A9 (Homo sapiens, UniProt O60656); assay: Inhibition of human UGT1A9 assessed as residual enzyme activity at 10 uM relative to control; type: ADME; settings: read-out: Activity
UGT1A3 = UGT1A3 (Homo sapiens, UniProt P35503); assay: Inhibition of human UGT1A3 assessed as residual enzyme activity at 10 uM relative to control; type: ADME; settings: read-out: Activity
UGT1A4 = UGT1A4 (Homo sapiens, UniProt P22310); assay: Inhibition of human UGT1A4 assessed as residual enzyme activity at 10 uM relative to control; type: ADME; settings: read-out: Activity
[19] = biological target: Broad substrate specificity ATP-binding cassette transporter ABCG2 (Homo sapiens, UniProt Q9UNQ0); assay: Inhibition of BCRP (unknown origin); type: ADME
[20] = biological target: Solute carrier organic anion transporter family member 1B1 (Homo sapiens, UniProt Q9Y6L6); assay: Inhibition of OATP1B1 (unknown origin); type: ADME
[21] = biological target: Solute carrier organic anion transporter family member 1B3 (Homo sapiens, UniProt Q9NPD5); assay: Inhibition of OATP1B3 (unknown origin); type: ADME
[22] = biological target: T1, Amine oxidase [flavin-containing] B (Homo sapiens, UniProt P27338); assay: Inhibition of monoamino oxidase B (unknown origin) at 10 uM
T1 sequence (P27338 whole entry): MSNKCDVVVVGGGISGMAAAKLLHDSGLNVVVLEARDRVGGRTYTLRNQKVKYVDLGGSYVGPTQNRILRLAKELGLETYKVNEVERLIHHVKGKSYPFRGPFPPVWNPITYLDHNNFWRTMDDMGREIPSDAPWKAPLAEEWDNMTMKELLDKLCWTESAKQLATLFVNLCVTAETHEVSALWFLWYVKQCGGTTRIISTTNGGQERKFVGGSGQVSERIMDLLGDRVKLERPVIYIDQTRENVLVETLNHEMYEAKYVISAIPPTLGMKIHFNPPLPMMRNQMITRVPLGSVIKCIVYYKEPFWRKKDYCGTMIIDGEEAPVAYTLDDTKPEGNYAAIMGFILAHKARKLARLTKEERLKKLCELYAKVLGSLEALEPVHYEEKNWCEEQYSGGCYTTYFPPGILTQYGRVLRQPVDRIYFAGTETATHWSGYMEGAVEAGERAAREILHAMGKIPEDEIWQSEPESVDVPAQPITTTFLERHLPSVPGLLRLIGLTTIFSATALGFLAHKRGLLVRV

[23] = Inhibition of adenosine transporter (unknown origin) at 10 uM; type: ADME; settings: human

Chain of Solute carrier organic anion transporter family member 1B3 (Q9NPD5 whole entry): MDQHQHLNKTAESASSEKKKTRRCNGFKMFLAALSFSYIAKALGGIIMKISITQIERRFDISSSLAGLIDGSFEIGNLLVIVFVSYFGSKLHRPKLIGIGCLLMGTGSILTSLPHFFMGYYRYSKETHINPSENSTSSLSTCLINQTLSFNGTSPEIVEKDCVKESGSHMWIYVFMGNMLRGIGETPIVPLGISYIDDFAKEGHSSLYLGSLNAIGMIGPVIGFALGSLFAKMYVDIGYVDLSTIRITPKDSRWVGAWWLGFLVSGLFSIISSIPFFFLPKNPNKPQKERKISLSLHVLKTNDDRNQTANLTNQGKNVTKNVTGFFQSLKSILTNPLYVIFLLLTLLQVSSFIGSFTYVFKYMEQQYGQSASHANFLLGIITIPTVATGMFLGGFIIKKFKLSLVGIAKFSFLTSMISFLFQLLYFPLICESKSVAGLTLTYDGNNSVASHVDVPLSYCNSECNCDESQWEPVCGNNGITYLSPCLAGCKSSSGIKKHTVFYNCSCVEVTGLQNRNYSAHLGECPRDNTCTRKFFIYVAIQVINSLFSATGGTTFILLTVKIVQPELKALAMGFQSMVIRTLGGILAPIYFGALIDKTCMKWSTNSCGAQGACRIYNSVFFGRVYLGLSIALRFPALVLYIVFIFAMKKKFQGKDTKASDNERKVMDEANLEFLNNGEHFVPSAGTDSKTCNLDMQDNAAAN
Chain of Solute carrier organic anion transporter family member 1B1 (Q9Y6L6 whole entry): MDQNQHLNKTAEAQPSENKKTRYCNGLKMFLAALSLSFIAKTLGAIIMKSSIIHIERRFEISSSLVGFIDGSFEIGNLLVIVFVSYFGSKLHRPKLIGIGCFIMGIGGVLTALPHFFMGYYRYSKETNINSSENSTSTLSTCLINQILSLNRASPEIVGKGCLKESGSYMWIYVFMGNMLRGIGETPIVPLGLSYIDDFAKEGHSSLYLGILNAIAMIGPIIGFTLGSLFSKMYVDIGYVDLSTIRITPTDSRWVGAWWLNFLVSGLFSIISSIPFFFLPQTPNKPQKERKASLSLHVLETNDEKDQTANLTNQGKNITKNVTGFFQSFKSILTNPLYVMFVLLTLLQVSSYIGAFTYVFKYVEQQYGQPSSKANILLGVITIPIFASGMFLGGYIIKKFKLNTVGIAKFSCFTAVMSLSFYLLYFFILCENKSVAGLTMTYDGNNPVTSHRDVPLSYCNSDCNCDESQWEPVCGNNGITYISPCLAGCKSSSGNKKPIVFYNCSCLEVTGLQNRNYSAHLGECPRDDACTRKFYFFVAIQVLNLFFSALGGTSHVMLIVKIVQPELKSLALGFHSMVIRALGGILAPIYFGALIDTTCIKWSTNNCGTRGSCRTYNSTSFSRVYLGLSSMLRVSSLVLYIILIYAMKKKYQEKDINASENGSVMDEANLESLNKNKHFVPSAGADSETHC
Chain of UDP-glucuronosyltransferase 1A4 (P22310 whole entry): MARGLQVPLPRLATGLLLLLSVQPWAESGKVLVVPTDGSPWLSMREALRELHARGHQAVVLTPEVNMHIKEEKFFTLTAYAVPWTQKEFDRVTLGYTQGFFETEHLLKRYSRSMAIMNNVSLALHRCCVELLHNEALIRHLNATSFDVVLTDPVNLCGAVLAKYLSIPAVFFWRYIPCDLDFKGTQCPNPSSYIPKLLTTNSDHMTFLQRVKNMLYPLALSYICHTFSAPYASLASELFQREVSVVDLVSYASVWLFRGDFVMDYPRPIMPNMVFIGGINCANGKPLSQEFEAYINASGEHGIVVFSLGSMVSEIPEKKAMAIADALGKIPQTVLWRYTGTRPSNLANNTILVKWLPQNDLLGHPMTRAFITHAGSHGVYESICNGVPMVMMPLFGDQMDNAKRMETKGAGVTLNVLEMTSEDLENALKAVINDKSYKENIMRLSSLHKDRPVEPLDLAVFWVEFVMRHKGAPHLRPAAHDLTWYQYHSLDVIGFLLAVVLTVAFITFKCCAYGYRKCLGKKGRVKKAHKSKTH
Chain of UGT1A4 (P22310 whole entry): as above
Chain of Broad substrate specificity ATP-binding cassette transporter ABCG2 (Q9UNQ0 whole entry): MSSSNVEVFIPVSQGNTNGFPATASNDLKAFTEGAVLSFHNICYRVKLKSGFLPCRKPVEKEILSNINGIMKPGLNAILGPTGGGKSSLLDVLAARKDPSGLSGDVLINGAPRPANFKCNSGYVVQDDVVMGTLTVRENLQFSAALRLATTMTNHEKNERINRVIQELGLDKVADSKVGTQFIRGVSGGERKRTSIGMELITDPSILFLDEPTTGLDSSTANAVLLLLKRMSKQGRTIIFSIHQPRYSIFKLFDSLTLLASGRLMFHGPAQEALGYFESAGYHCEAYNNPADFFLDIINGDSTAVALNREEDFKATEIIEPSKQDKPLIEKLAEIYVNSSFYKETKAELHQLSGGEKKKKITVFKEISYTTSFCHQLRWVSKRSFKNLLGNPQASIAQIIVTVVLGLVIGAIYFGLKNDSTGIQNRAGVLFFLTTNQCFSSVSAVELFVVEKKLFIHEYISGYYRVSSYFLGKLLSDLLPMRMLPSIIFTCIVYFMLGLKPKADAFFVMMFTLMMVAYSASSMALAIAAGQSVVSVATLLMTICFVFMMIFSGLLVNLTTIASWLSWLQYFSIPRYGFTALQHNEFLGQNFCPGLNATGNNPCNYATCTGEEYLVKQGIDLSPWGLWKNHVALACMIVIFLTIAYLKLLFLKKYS
Chain of UGT1A9 (O60656 whole entry): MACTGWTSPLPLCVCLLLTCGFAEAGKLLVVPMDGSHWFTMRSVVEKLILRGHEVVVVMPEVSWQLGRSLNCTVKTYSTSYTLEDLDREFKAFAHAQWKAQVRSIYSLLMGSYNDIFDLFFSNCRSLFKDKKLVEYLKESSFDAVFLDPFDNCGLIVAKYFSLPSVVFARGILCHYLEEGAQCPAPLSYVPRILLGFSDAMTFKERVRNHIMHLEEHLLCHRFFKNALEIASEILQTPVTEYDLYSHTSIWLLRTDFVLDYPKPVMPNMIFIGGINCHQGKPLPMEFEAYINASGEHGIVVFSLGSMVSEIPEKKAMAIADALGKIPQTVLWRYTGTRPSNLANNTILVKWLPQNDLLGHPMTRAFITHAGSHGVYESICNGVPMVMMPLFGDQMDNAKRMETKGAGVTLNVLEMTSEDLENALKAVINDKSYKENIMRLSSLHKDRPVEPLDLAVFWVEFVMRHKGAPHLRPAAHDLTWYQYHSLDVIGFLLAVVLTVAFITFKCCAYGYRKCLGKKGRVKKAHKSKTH
Chain of UGT1A3 (P35503 whole entry): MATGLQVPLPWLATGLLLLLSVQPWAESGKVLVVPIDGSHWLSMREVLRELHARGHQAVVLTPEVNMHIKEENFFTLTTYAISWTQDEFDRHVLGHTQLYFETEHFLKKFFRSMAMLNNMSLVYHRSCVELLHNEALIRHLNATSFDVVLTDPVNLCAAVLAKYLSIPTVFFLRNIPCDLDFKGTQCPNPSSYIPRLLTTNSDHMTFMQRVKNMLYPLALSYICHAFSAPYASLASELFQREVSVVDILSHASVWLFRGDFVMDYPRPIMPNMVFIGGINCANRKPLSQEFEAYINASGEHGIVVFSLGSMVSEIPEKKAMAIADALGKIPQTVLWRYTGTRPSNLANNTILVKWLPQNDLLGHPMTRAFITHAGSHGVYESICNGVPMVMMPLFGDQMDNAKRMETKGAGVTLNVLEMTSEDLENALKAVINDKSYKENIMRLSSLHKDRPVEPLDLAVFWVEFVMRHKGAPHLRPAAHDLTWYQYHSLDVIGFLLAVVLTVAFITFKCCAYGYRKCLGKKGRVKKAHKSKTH

CCS(=O)(=O)c1ccc2oc(-c3ccc4c(c3)[C@@H](O)[C@H](O)C=C4)nc2c1
Drug uptake [1]: Metabolite_Detected | Retention_time [2]: 9 min | Retention_time [3]: 8.9 min | logD [4]: 1.95 | solubility kinetic [5]: 210 µM (≈ 78 µg/mL) | Papp [6]: 34.4 ×10⁻⁶ cm/s | fraction unbound [7]: 0.077 | fraction unbound [8]: 0.128 | half-life [9]: 1.87 h | half-life [10]: 2.38 h | CL [11]: < 2.9 µL/min/pmol | half-life [12]: > 2.3 h | half-life [13]: 2.37 h | microsomal CLint [14]: 13 µL/min/mg | CLH [15]: 5 µL/min/mg | microsomal CLint [16]: < 10 µL/min/mg | CLH [17]: 5 µL/min/mg | CL [18]: < 5.8 µL/min/pmol | activity at 10 µM (UGT1A9): 45% | activity at 10 µM (UGT1A3): 79% | activity at 10 µM (UGT1A4): 84% | inhibition (INH) [19]: Active | inhibition (INH) [20]: Active | inhibition (INH) [21]: Active | inhibition (INH) [22]: Not Active | inhibition (INH) [23]: Not Active
